# In paper PMC11665275 (Organic & Biomolecular Chemistry, 2024):
# Square brackets hold non-standard residues; d marks the D form. Ends that are not written are not given here. Orn = NCCC[C@H](N)C(=O)O; Dab = NCC[C@H](N)C(=O)O; Dap = NC[C@H](N)C(=O)O
# Test: Circular dichroism
# Format: physicochemical
# Settings: CD, PBS pH 7.4 (aqueous), 200 μM peptide, 25 °C, from MRE at 222 nm
# How it was run: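 Spectra taken at 25 °C in PBS (137 mM NaCl, 2.7 mM KCl, 10 mM Na2HPO4, 1.8 mM KH2PO4, pH 7.4) with 200 μM peptide in a 0.1 cm quartz cuvette. Scanned 195–260 nm at 5 nm min−1, 0.50 nm bandwidth, 16 s integration. A single scan was solvent-corrected and converted to MRE. Helicity was calculated using the number of residues in the potential helical region and an empirical end-effect correction.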
row,% Helicity in PBS (value in parentheses) [%],Substance
1,0.9,AMRL[Dab]KFF[Dab]DFILQRKK [5_2–9_2]
2,0.1,AMRL[Orn]KFF[Dap]DFILQRKK [5_3–9_1]
